Experimental data as given in ChEMBL document CHEMBL4346670, “Discovery of Novel Janus Kinase (JAK) and Histone Deacetylase (HDAC) Dual Inhibitors for the Treatment of Hematological Malignancies” (J Med Chem, 2019).
Blank lines part the entries; values can stand above or below the compound they belong to. Calls of active or inactive are those of the source. The calls are words filed in the database; no cut-off is given here.

What was measured:
[1] = test system: K562; experiment: Induction of apoptosis in human K562 cells assessed as late apoptotic cells at 1 uM after 24 hrs by Annexin-V/propidium iodide staining-based flow cytometric analysis (reference value: 5.87%); format: functional
[2] = Toxicity in BALB/c nu mouse xenografted with HEL cells assessed as change in body weight at 60 mg/kg/day, ip administered for 16 days and measured every day during compound dosing in presence of ruxolitinib; format: organism-based; details: in vivo, 384 h
[3] = target: T1, Janus Kinase (JAK) (Homo sapiens) (UniProt P52333+P23458+O60674+P29597); experiment: Inhibition of JAK in human MDA-MB-231 cells assessed as decrease in upregulation of p-STAT3-Tyr705 level at 5 uM after 12 hrs in presence of ruxolitinib by Western blot analysis; format: cell-based
In short: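 MDA-MB-231 cells treated with compound or DMSO for 12 h, then lysed in SDS buffer and cleared by centrifugation. Lysate resolved by SDS-PAGE and transferred to nitrocellulose. Immunoblotted for p-STAT3 (Tyr705), total STAT3, acetyl-α-tubulin and acetyl-histone H3, with GAPDH as loading control. Detection by enhanced chemiluminescence.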

[4] = test system: MOLT-4; experiment: Antiproliferative activity against human MOLT4 cells assessed as reduction in cell viability after 48 hrs by MTT assay; format: functional, cell-based; details: MOLT-4, 48 h
In short: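 Cells kept in RPMI1640 with 10% FBS at 37 °C, 5% CO2. Seeded and grown for 12 h, then exposed to a range of compound concentrations for 48 h. 0.5% MTT added for 4 h, formazan dissolved in DMSO, absorbance read at 570 nm.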

[5] = test system: K562; experiment: Induction of apoptosis in human K562 cells assessed as early apoptotic cells at 1 uM after 24 hrs by Annexin-V/propidium iodide staining-based flow cytometric analysis (reference value: 7.55%); format: functional
[6] = target: Tyrosine-protein kinase JAK2 (Homo sapiens, UniProt O60674); experiment: Inhibition of recombinant human JAK2 at 10 uM using Ulight-CAGAGAIETDKEYYTVKD as substrate measured after 60 mins by LANCE assay
[7] = test system: K562; experiment: Induction of apoptosis in human K562 cells assessed as viable cells at 1 uM after 24 hrs by Annexin-V/propidium iodide staining-based flow cytometric analysis (reference value: 85.7%); format: functional
[8] = test system: HEL; experiment: Induction of apoptosis in HEL cells assessed as viable cells at 1 uM after 24 hrs by Annexin-V/propidium iodide staining-based flow cytometric analysis (reference value: 87.5%); format: functional, Homo sapiens
[9] = test system: K562; experiment: Induction of apoptosis in human K562 cells assessed as necrotic apoptotic cells at 1 uM after 24 hrs by Annexin-V/propidium iodide staining-based flow cytometric analysis (reference value: 0.827%); format: functional
[10] = test system: HEL; experiment: Induction of apoptosis in HEL cells assessed as late apoptotic cells at 1 uM after 24 hrs by Annexin-V/propidium iodide staining-based flow cytometric analysis (reference value: 0.023%); format: functional, Homo sapiens
[11] = Toxicity in BALB/c nu mouse xenografted with HEL cells assessed as injury to internal organs at 60 mg/kg/day, ip administered for 16 days and measured post-last dose in presence of ruxolitinib; format: organism-based; details: in vivo, 384 h
[12] = test system: HEL; experiment: Induction of apoptosis in HEL cells assessed as necrotic apoptotic cells at 1 uM after 24 hrs by Annexin-V/propidium iodide staining-based flow cytometric analysis (reference value: 0.011%); format: functional, Homo sapiens
[13] = test system: HEL; experiment: Induction of apoptosis in HEL cells assessed as early apoptotic cells at 1 uM after 24 hrs by Annexin-V/propidium iodide staining-based flow cytometric analysis (reference value: 12.5%); format: functional, Homo sapiens
[14] = Drug level in BALB/c nu mouse xenografted with HEL cells at 100 mg/kg/day, ip administered for 5 days and measured after 0.5 to 4 hrs by LC-MS/MS analysis; format: ADME, organism-based; details: in vivo
In short: (§1)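 HEL-xenografted male BALB/c-nu mice dosed IP at 100 mg/kg/day for 5 days. Sacrificed 0.5, 1.0 and 4.0 h after the last dose. Plasma separated and stored at -80 °C. Tumors homogenized in normal saline (5:1 v/w) and sonicated. Samples deproteinized with methanol containing internal standard, centrifuged, diluted in methanol/acetonitrile and recentrifuged.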

[15] = target: T1, Janus Kinase (JAK) (Homo sapiens); experiment: Inhibition of JAK in human MDA-MB-231 cells assessed as downregulation of p-STAT3-Tyr705 level at 5 uM after 12 hrs by Western blot analysis
[16] = target: Histone deacetylase 2 (Homo sapiens, UniProt Q92769); details: A549, at 80 to 400 nM
[17] = Drug level in tumor of BALB/c nu mouse xenografted with HEL cells at 100 mg/kg/day, ip administered for 5 days and measured 1 hr post-last dose by LC-MS/MS analysis; format: ADME, organism-based, Neoplasm; details: in vivo; in short: as §1
[18] = test system: HEL; experiment: Antitumor activity against HEL cells xenografted in BALB/c nu mouse assessed as tumor growth inhibition at 70 mg/kg/day, ip administered for 16 days and measured every 3 days during compound dosing in presence of SAHA by caliper method relative to control; format: functional, Homo sapiens; details: read-out: TGI
In short: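 Male BALB/c-nu mice (5-6 weeks) inoculated subcutaneously in the right flank with 1 × 10^7 HEL cells. Randomized at day 10 (6 per group). Dosed IP daily for 16 days; controls received PBS with 5% DMSO. Tumors measured by caliper every three days (V = ab²/2) and body weight monitored. TGI calculated from final tumor weights versus control.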

[19] = target: T2, Protein deacetylase HDAC6 (Homo sapiens, UniProt Q9UBN7); experiment: Inhibition of recombinant human HDAC6 using p53 (379 to 382 residues) derived fluorogenic peptide RHKKAc as substrate
T2 sequence (Q9UBN7 whole entry): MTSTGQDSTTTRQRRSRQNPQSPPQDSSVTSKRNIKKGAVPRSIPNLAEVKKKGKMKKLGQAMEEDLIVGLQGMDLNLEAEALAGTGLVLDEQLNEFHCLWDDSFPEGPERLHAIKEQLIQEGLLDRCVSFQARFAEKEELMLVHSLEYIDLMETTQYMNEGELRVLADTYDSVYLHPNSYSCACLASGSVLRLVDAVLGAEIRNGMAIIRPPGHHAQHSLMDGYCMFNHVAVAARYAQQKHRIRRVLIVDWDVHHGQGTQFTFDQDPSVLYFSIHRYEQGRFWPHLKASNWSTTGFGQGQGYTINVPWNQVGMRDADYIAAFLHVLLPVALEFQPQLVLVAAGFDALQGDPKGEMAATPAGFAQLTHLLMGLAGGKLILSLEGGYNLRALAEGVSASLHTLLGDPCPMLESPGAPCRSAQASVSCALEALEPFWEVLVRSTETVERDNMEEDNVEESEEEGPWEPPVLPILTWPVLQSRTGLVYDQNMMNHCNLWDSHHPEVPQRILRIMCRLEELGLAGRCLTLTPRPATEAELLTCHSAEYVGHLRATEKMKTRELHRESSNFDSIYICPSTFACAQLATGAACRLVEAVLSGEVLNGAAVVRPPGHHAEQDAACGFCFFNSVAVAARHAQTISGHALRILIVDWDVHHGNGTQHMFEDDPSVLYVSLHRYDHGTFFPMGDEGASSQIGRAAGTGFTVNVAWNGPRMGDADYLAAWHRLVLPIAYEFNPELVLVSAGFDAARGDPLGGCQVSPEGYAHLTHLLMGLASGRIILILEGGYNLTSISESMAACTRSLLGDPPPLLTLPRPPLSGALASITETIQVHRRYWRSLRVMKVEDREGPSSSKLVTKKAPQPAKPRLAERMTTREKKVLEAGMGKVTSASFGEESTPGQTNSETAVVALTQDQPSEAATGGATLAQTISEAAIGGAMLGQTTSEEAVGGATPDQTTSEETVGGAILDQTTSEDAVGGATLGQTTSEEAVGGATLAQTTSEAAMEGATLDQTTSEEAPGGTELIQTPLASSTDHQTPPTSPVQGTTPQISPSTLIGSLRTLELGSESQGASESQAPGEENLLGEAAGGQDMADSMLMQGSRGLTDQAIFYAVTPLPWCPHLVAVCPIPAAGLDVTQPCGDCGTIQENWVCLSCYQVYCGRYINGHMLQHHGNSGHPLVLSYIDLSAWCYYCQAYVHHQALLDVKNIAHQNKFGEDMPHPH

[20] = test system: HEL; experiment: Synergistic antiproliferative activity against HEL cells harboring JAK2 V617F mutant assessed as reduction in cell viability after 48 hrs in presence of SAHA by MTT assay; format: functional, cell-based; details: Homo sapiens
[21] = test system: HEL; experiment: Synergistic antiproliferative activity against HEL cells harboring JAK2 V617F mutant assessed as combination index after 48 hrs in presence of SAHA by MTT assay; format: functional, Homo sapiens
[22] = test system: HEL; experiment: Antitumor activity against HEL cells xenografted in BALB/c nu mouse assessed as reduction in tumor volume at 100 mg/kg/day, ip administered for 16 days and measured every 3 days during compound dosing by caliper method relative to control; format: functional, Homo sapiens; details: read-out: TGI
[23] = Toxicity in BALB/c nu mouse xenografted with HEL cells assessed as change in body weight at 70 mg/kg/day, ip administered for 16 days and measured every day during compound dosing in presence of SAHA; format: organism-based; details: in vivo, 384 h
[24] = test system: K562; experiment: Synergistic antiproliferative activity against human K562 cells assessed as reduction in cell viability after 48 hrs in presence of SAHA by MTT assay; format: functional, cell-based; details: K562, 48 h
[25] = test system: K562; experiment: Antiproliferative activity against human K562 cells assessed as reduction in cell viability after 48 hrs by MTT assay; format: functional, cell-based; details: K562, 48 h
[26] = test system: Jurkat; experiment: Antiproliferative activity against human Jurkat cells assessed as reduction in cell viability after 48 hrs by MTT assay; format: functional, cell-based
[27] = test system: K562; experiment: Synergistic antiproliferative activity against human K562 cells assessed as combination index after 48 hrs in presence of SAHA by MTT assay; format: functional
[28] = Toxicity in BALB/c nu mouse xenografted with HEL cells assessed as injury to internal organs at 70 mg/kg/day, ip administered for 16 days and measured post-last dose in presence of SAHA; format: organism-based; details: in vivo, 384 h
[29] = test system: HEL; experiment: Antiproliferative activity against HEL cells harboring JAK2 V617F mutant assessed as reduction in cell viability after 48 hrs by MTT assay; format: functional, cell-based; details: Homo sapiens

Sequence of Tyrosine-protein kinase JAK2 (O60674 whole entry): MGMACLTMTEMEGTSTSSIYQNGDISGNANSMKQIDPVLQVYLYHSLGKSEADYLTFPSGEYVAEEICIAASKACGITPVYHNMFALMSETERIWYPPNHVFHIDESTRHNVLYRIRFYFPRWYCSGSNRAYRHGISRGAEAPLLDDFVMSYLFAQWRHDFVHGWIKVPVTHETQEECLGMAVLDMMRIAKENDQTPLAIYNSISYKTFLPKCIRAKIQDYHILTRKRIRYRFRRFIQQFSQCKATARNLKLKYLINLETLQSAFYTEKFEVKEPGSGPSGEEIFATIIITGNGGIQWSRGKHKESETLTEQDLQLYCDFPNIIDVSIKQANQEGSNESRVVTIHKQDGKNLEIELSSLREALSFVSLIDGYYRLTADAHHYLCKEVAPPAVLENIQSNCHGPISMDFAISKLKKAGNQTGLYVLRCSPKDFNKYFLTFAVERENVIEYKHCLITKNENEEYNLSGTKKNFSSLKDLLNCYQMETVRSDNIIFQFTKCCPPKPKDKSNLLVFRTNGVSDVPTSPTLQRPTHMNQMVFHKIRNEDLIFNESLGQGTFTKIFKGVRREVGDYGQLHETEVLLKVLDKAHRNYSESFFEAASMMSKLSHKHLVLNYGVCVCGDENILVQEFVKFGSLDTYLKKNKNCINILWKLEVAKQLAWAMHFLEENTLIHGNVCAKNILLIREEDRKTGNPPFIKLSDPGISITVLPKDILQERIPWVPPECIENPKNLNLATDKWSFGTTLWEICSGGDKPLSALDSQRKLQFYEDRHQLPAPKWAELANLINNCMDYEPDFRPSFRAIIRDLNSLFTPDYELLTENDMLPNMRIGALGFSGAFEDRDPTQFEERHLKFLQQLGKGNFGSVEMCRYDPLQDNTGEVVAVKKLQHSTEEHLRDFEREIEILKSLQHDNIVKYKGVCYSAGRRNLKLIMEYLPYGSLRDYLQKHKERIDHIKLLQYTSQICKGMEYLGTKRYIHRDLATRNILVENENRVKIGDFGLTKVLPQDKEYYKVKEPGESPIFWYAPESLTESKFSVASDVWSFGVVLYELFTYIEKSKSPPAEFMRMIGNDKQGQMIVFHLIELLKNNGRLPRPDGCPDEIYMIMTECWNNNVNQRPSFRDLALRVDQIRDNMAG
Sequence of Histone deacetylase 2 (Q92769 whole entry): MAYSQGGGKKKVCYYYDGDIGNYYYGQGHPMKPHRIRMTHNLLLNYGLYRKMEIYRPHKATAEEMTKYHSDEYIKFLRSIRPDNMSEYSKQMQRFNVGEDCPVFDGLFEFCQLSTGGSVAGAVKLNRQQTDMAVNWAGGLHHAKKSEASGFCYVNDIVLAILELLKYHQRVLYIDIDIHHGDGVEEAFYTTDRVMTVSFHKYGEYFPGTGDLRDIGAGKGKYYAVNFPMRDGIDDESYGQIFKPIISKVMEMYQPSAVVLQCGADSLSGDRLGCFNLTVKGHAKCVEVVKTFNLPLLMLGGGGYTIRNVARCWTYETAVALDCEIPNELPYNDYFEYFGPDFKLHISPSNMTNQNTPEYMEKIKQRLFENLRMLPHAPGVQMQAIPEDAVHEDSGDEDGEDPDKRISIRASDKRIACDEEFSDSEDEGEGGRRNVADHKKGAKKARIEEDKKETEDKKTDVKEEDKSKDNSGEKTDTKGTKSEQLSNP

inhibition [3]: Active
IC50 [4]: 400 nM
inhibition [6]: inactive
Drug uptake [14]: Active
Activity [15]: Active
Structure (SMILES): O=C(CCCCCCC(=O)Nc1ccccc1)NO [VORINOSTAT]
Activity [1]: 17.3%
Activity [2]: Non-Toxic
Activity [5]: 14.5%
Activity [7]: 67.6%
Activity [8]: 32.1%
Activity [9]: 0.73%
Activity [10]: 44.6%
Activity [11]: Non-Toxic
Activity [12]: 2%
Activity [13]: 21.3%

inhibition [16]: Active
Drug uptake [17]: Active
IC50 [19]: 15 nM
IC50 [4]: 15800 nM
IC50 [24]: 1030 nM
IC50 [25]: 23200 nM
IC50 [26]: > 5000 nM
Structure (SMILES): N#CC[C@H](C1CCCC1)n1cc(-c2ncnc3[nH]ccc23)cn1 [RUXOLITINIB]
Activity [1]: 15.3%
inhibition in vivo at 70 mg/kg/day [18]: 57%
IC50 [20]: 300 nM
CI [21]: 0.48
Activity [5]: 9.22%
inhibition in vivo at 100 mg/kg/day [22]: 27%
Activity [23]: Non-Toxic
viability at 1 µM ([7]; Homo sapiens, K562, 24 h, read-out: Activity): 75.2%
viability at 1 µM ([8]; Homo sapiens, HEL, 24 h, read-out: Activity): 79.4%
Activity [9]: 0.248%
CI [27]: 0.97
Activity [10]: 11.7%
Activity [28]: Non-Toxic
Activity [12]: 0.85%
Activity [13]: 8.08%
IC50 [29]: 18600 nM
